Test results from PubChem BioAssay.
Active and inactive are the calls of the source.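 The calls were made as follows, unless noted: active = GFP response above 150% of the DMSO level; inconclusive = fewer than 70 events counted for a yeast strain; inactive = the rest.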

Legend:
[1] = hit retest on RPL19A-GFP reporter strain – cell-based, S. cerevisiae, flow cytometry, cherry picks, mother/daughter gates, confirmation (AID 2270;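 active = GFP response below 50% of the DMSO control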); conditions: 3 h, at 10 µM, stronger effect = lower value, 100 = same GFP as DMSO wells
[2] = yeast TOR pathway reporter LAP4-GFP change – cell-based, cherry picks, flow cytometry, mother/daughter gates, confirmation (AID 2271;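 active = GFP response above 150% of the DMSO control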;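 also: ratio of sample to DMSO plate mean so 100% equals DMSO level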); conditions: S. cerevisiae LAP4-GFP strain, 3 h, at 10 µM, stronger effect = higher value, 100 means same as DMSO control
In short: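 Measured by: GFP by flow cytometry. Test system: GFP-fusion yeast strain. Input: yeast cells seeded at OD600 of 0.2. Timing: 30 °C, 3 h compound incubation, rotating. Buffer or medium: synthetic complete medium for yeast. Benchmarks: DMSO-only negative wells, rapamycin 400 ng/mL positive wells. Compound: 10 µM single dose.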

[3] = TOR pathway reporter MEP2-GFP, retest of hits – S. cerevisiae, flow cytometry GFP, cherry picks, confirmation (AID 2272;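 active = GFP response above 150% of the DMSO control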;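 also: ratio of well signal to plate DMSO mean so 100% equals DMSO level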); conditions: S. cerevisiae MEP2-GFP strain, 3 h, at 10 µM, stronger effect = higher value
[4] = yeast AGP1-GFP fluorescence change, single-dose – cell-based, flow cytometry, S. cerevisiae, cherry picks, confirmation (AID 2273);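 also: median GFP channel fluorescence over the whole cell population gate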; conditions: S. cerevisiae AGP1-GFP strain, 3 h, at 10 µM
[5] = TOR pathway CIT2 reporter hit retest – S. cerevisiae, GFP fusion, cherry picks, mother/daughter gates, confirmation (AID 2274); conditions: S. cerevisiae CIT2-GFP strain, flow cytometry, 3 h, at 10 µM, stronger effect = higher value
[6] = measured here: daughter cell gate
[7] = measured here: mother cell gate
[8] = measured here: daughter cell gate response
[9] = measured here: mother cell gate response

SMILES | GFP response vs DMSO [1] | GFP response vs DMSO [1, 6] [%] | GFP response vs DMSO [1, 7] [%] | GFP response relative to DMSO [2] | GFP response relative to DMSO [2, 8] [%] | GFP response relative to DMSO [2, 9] [%] | GFP response vs DMSO [3] | GFP response, % of DMSO [4] | GFP response, % of DMSO [5] | GFP response, % of DMSO [5, 6] [%] | GFP response, % of DMSO [5, 7] [%]
O=S(=O)(CCN(CCS(=O)(=O)C(F)(F)F)CC1CCCO1)C(F)(F)F (stereo unspecified) | 92.9% (inactive) | 96.2 | 86.3 | 219% (active) | 179 | 210 | 118% (inactive) | 94.5% (inactive) | 111% (inactive) | 115 | 96.8
Cc1c([N+](=O)[O-])cnc(Sc2ccccc2)c1[N+](=O)[O-] | 100% (inactive) | 96.9 | 98.9 | 124% (inactive) | 120 | 127 | 102% (inactive) | 97.6% (inactive) | 101% (inactive) | 101 | 99.7
COc1ccc(N=Nc2ccc(O)c3ncccc23)cc1 | 99.5% (inactive) | 100 | 98.8 | 199% (active) | 189 | 200 | 116% (inactive) | 94.5% (inactive) | 109% (inactive) | 113 | 103
COc1ccc(C2CC(c3ccccc3)=NN2S(=O)(=O)c2ccccc2)cc1 (stereo unspecified) | 101% (inactive) | 102 | 101 | 113% (inactive) | 110 | 112 | 146% (inactive) | 104% (inactive) | 141% (inactive) | 143 | 136
Cc1cc(C)nc(/N=C(\N)N2CCCCCC2)n1 | 99.3% (inactive) | 100 | 100 | 103% (inactive) | 104 | 102 | 99.5% (inactive) | 99.5% (inactive) | 101% (inactive) | 100 | 100
COc1ccc2cc(-c3cc(C(=O)O)c4ccccc4n3)ccc2c1 | 98.6% (inactive) | 95.9 | 98.2 | 99.8% (inactive) | 100 | 101 | 107% (inactive) | 96.5% (inactive) | 145% (inactive) | 128 | 152
Cc1cc(-n2nc(C)cc2C)n2ncc(-c3ccccc3)c2n1 | 105% (inactive) | 101 | 106 | 95.7% (inactive) | 95.9 | 96.2 | 103% (inactive) | 102% (inactive) | 97.3% (inactive) | 95.6 | 98.1
O=C(N/N=C/c1cccc(Oc2ccccc2)c1)c1ccncc1 | 96.7% (inactive) | 97.3 | 95.4 | 107% (inactive) | 99 | 108 | 103% (inactive) | 103% (inactive) | 95.8% (inactive) | 97.6 | 96
CCOc1ccc(N/N=C(/C#N)C(N)=O)cc1 | 82.7% (inactive) | 65.8 | 81.8 | 237% (active) | 182 | 250 | 176% (active) | 113% (inactive) | 161% (active) | 128 | 159
Cc1ccc(NC(=O)CCCSc2nc3ccccc3[nH]2)cc1 | 99.6% (inactive) | 99.1 | 100 | 96.1% (inactive) | 98.2 | 98.2 | 98.8% (inactive) | 106% (inactive) | 113% (inactive) | 111 | 114
O=C(N/N=C/c1ccccc1Cl)c1cccc(F)c1 | 101% (inactive) | 98.1 | 99.8 | 103% (inactive) | 101 | 104 | 101% (inactive) | 98.8% (inactive) | 100% (inactive) | 101 | 98.1
CCn1c(=O)c(C(=O)Nc2ccsc2C(=O)OC)c(O)c2ccccc21 | 103% (inactive) | 101 | 103 | 93.1% (inactive) | 92.6 | 94.1 | 96.8% (inactive) | 103% (inactive) | 100% (inactive) | 99.2 | 101
Cc1cccc(CS(=O)(=O)c2ncc(Cl)c(C(=O)Nc3c(C)cccc3C)n2)c1 | 106% (inactive) | 98.6 | 107 | 106% (inactive) | 101 | 107 | 105% (inactive) | 99.4% (inactive) | 100% (inactive) | 97.4 | 101
C/C(=N\NC(=O)c1c(Br)c(C)nn1C)c1cccc(NC(=O)C2CCC2)c1 | 100% (inactive) | 101 | 102 | 101% (inactive) | 97.9 | 101 | 102% (inactive) | 106% (inactive) | 99.3% (inactive) | 98.3 | 99.1
O=C(CSc1nc2ccsc2c(=O)n1CC1CCC(C(=O)O)CC1)c1ccc(F)cc1 (stereo unspecified) | 102% (inactive) | 100 | 103 | 89% (inactive) | 89.5 | 91.1 | 100% (inactive) | 94.6% (inactive) | 92.6% (inactive) | 94.8 | 92.3
O=C(COC(=O)c1n[nH]c2ccccc12)c1ccc(F)c(F)c1 | 97.1% (inactive) | 98.7 | 96.3 | 104% (inactive) | 97.5 | 106 | 103% (inactive) | 97% (inactive) | 98.6% (inactive) | 101 | 98.2

SMILES | GFP response vs DMSO [1] | GFP response vs DMSO [1, 6] [%] | GFP response vs DMSO [1, 7] [%] | GFP response relative to DMSO [2] | GFP response relative to DMSO [2, 8] [%] | GFP response relative to DMSO [2, 9] [%] | GFP response vs DMSO [3] | GFP response, % of DMSO [4] | GFP response, % of DMSO [5] | GFP response, % of DMSO [5, 6] [%] | GFP response, % of DMSO [5, 7] [%]
Cc1nn(C)cc1C(C)NC(=O)c1cc(COc2ccc(F)c(F)c2)on1 (stereo unspecified) | 101% (inactive) | 100 | 102 | 93.8% (inactive) | 94.1 | 96.2 | 100% (inactive) | 93.7% (inactive) | 97.8% (inactive) | 98.1 | 97.7
COCc1nnc(NC(=O)c2ccc(S(=O)(=O)N3CCCCCC3)cc2)o1 | 105% (inactive) | 99.8 | 105 | 105% (inactive) | 97.5 | 107 | 107% (inactive) | 101% (inactive) | 97.3% (inactive) | 97.4 | 96.8
C/C(=N\NC(=O)COc1ccccc1-c1ccccc1)c1ccccn1 | 101% (inactive) | 99.1 | 102 | 145% (inactive) | 136 | 162 | 96.6% (inactive) | 94.5% (inactive) | 102% (inactive) | 106 | 97.7
Cc1cc(O)c(C(=O)/C=C/c2ccc(Cl)cc2)c(=O)o1 | 97.2% (inactive) | 101 | 95.5 | 180% (active) | 156 | 180 | 110% (inactive) | 99.7% (inactive) | 95% (inactive) | 104 | 86.3
O=C(O)Cc1csc(-c2cccc(Oc3ccccc3)c2)n1 | 100% (inactive) | 97.8 | 101 | 105% (inactive) | 98.7 | 106 | 100% (inactive) | 95.4% (inactive) | 93.9% (inactive) | 93.2 | 93.4
O=S(=O)(c1ccccc1)N1N=C(c2cccs2)CC1c1ccc(Br)cc1 (stereo unspecified) | 98% (inactive) | 99.4 | 98.4 | 97.9% (inactive) | 99.2 | 97.2 | 102% (inactive) | 98.3% (inactive) | 98.3% (inactive) | 97.2 | 97.3
CCOc1cc(/C=C2\N=C(C)OC2=O)cc(Cl)c1OCC(=O)OC | 105% (inactive) | 106 | 101 | 122% (inactive) | 120 | 125 | 101% (inactive) | 92.4% (inactive) | 93% (inactive) | 95.6 | 90.7
O=C(COC(=O)C1CCN(c2ccc(C(F)(F)F)cn2)CC1)Nc1cccc(F)c1 | 95% (inactive) | 94.6 | 96.1 | 102% (inactive) | 102 | 100 | 96.2% (inactive) | 97.2% (inactive) | 104% (inactive) | 108 | 102
Cc1cc(NC(=O)c2cc3ccccc3o2)ccc1NC(=O)c1ccccc1 | 98.4% (inactive) | 97.4 | 99.8 | 95.4% (inactive) | 94.4 | 96.1 | 102% (inactive) | 95.4% (inactive) | 101% (inactive) | 101 | 99.7
CCOc1ccc(C(=O)/C=C/c2ccccc2C(F)(F)F)cc1 | 98.2% (inactive) | 96.9 | 99 | 97.9% (inactive) | 99.2 | 96.1 | 100% (inactive) | 99.1% (inactive) | 104% (inactive) | 105 | 103
CCOc1ccc(S(=O)(=O)n2ccnc2C)cc1 | 99.7% (inactive) | 100 | 98.4 | 96.2% (inactive) | 97.2 | 98.3 | 102% (inactive) | 102% (inactive) | 104% (inactive) | 103 | 104
Cc1ccc(-n2nc(C)c3c(C)c(CCC(=O)O)c(C)nc32)cc1 | 102% (inactive) | 100 | 103 | 101% (inactive) | 101 | 100 | 96.8% (inactive) | 100% (inactive) | 102% (inactive) | 101 | 102
O=C(Cc1ccc(Cl)cc1)Nc1ccc(Br)cn1 | 103% (inactive) | 100 | 103 | 108% (inactive) | 106 | 111 | 118% (inactive) | 113% (inactive) | 105% (inactive) | 112 | 99.3
COc1ccc2ccccc2c1/C=N/Nc1cccc(C(=O)O)c1 | 99.4% (inactive) | 98.6 | 100 | 98.2% (inactive) | 99.1 | 98.4 | 105% (inactive) | 102% (inactive) | 103% (inactive) | 101 | 102
O=C(Nc1nc(-c2ccccc2)cs1)c1ccc(Br)o1 | 102% (inactive) | 101 | 101 | 106% (inactive) | 101 | 108 | 99% (inactive) | 94.9% (inactive) | 108% (inactive) | 105 | 107
